Published values pooled from the literature.
Target: Calcium/calmodulin-dependent protein kinase type 1 (CAMK1, Homo sapiens, UniProt Q14012)

Cc1cc(O)c(-c2ccc([C@@H](C)CN(C)C)cc2)c2c1[nH]c(=O)c1sccc12
inhibition (cell-free assay, inhibitor; 0.1 µM, lysate): 2.27%

C=CC(=O)N1CCC([C@@H]2CCNc3c(C(N)=O)c(-c4ccc(Oc5ccccc5)cc4)nn32)CC1
inhibition (enzyme activity, inhibitor; 1 µM): 7%

CCCCC(=O)Nc1ccc(-c2ccc3ncn(CCC)c(=O)c3c2)cn1
remaining binding (binding, competition with immobilised ligand; 0.5 µM): 88%

Cc1ccc(NC(=O)c2ccnc(C(F)(F)F)c2)cc1-c1cc(OCCO)nc(N2CCOCC2)c1
remaining binding (binding; 1 µM): 100%

CC#CC(=O)N1CCC[C@H]1c1nc(-c2ccc(C(=O)Nc3ccccn3)cc2)c2c(N)nccn12
inhibition (enzyme activity, inhibitor; 1 µM): 26%

C[C@H]1CC[C@H](n2c3cnccc3c3cnc(Nc4ccc5c(n4)CCN(C(=O)CO)C5)nc32)CC1
remaining signal (cell-free assay; 1 µM): 45%

COc1ccc2oc(-c3ccc4nc(N)oc4c3)c/c(=N\c3ccccc3NC(=O)CCN)c2c1
remaining binding (binding; 1 µM): 70%

C1=C/COCc2cc(ccc2OCCN2CCCC2)Nc2nccc(n2)-c2cccc(c2)COC/1
remaining binding (binding; 0.1 µM): 65%
